According to ChEMBL document CHEMBL1641447, “Rational design and synthesis of potent aminoglycoside antibiotics against resistant bacterial strains” (2011):
Converted amounts (≈) assume the structure as drawn.

Assays:
Format in all cases: functional
Enterococcus faecalis = experiment: Antibacterial activity against Enterococcus faecalis ATCC 29212 after 16-20 hrs by microdilution broth method
Summary of the method: (§1)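 CLSI broth microdilution with test agents as hydrochloride salts (HPLC purity over 98%), twofold dilutions in 96-well trays. Actively growing broth cultures were diluted to McFarland 0.5 for the inoculum. Trays were covered and incubated at 37 °C for 16–20 h. MIC (µg/mL) was the lowest concentration without visible growth; triplicate runs.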

Pseudomonas aeruginosa = experiment: Antibacterial activity against Pseudomonas aeruginosa ATCC 27853 after 16-20 hrs by microdilution broth method; summary of the method: as §1
Staphylococcus aureus [1] = experiment: Antibacterial activity against Staphylococcus aureus ATCC 29213 after 16-20 hrs by microdilution broth method; summary of the method: as §1
Staphylococcus aureus [2] = experiment: Antibacterial activity against methicillin-resistant Staphylococcus aureus ATCC 33591 after 16-20 hrs by microdilution broth method
Summary of the method: (§2)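 CLSI broth microdilution on hydrochloride salts (HPLC purity over 98%). Actively growing broth cultures were adjusted to McFarland 0.5 and added to 2-fold drug dilutions to give a final inoculum of […]. Trays were covered and incubated at 37 °C for 16–20 h. MIC ([…]) was taken as the lowest concentration preventing visible growth. Tests were run in triplicate.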

Escherichia coli [3] = experiment: Antibacterial activity against Escherichia coli ATCC 25922 after 16-20 hrs by microdilution broth method; summary of the method: as §1
Mortierella alpina = experiment: Antibacterial activity against Mortierella alpina ATCC 32221 after 16-20 hrs by microdilution broth method
[4] = test system: Staphylococcus epidermidis; experiment: Antibacterial activity against Staphylococcus epidermidis 07-9 clinical isolate expressing APH(30)-IIIa after 16-20 hrs by microdilution broth method
Summary of the method: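 Clinical isolate from a Beijing Friendship Hospital patient (2007), with aph(3′)-IIIa confirmed by PCR. CLSI broth microdilution with hydrochloride salts in twofold dilutions, inoculum from actively growing culture at McFarland 0.5, 37 °C for 16–20 h in covered trays. MIC (µg/mL) was the lowest concentration inhibiting visible growth; triplicate runs.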

[5] = test system: Staphylococcus epidermidis; experiment: Antibacterial activity against Staphylococcus epidermidis ATCC 12228 after 16-20 hrs by microdilution broth method; summary of the method: as §1
Escherichia coli [6] = experiment: Antibacterial activity against Escherichia coli ATCC 35218 after 16-20 hrs by microdilution broth method; summary of the method: as §1
Escherichia coli [7] = experiment: Antibacterial activity against Escherichia coli BL21 expressing pET29a engineering strain expressing APH(30)-Ia after 16-20 hrs by microdilution broth method; summary of the method: as §2
Klebsiella pneumoniae = experiment: Antibacterial activity against Klebsiella pneumoniae ATCC 700603 after 16-20 hrs by microdilution broth method; summary of the method: as §1
[8] = test system: Staphylococcus epidermidis; experiment: Antibacterial activity against methicillin-resistant isolate Staphylococcus epidermidis 08-18 after 16-20 hrs by microdilution broth method; summary of the method: as §2

Row | Structure (SMILES) | MIC (Enterococcus faecalis) [µg/mL] | MIC (Pseudomonas aeruginosa) [µg/mL] | MIC (Staphylococcus aureus [1]) [µg/mL] | MIC (Staphylococcus aureus [2]) [µg/mL] | MIC (Escherichia coli [3]) [µg/mL] | MIC (Mortierella alpina) [µg/mL] | MIC [4] [µg/mL] | MIC [5] [µg/mL] | MIC (Escherichia coli [6]) [µg/mL] | MIC (Escherichia coli [7]) [µg/mL] | MIC (Klebsiella pneumoniae) [µg/mL] | MIC [8] [µg/mL]
1 | Cc1ccccc1C(=O)NCC(=O)N[C@H]1[C@H](O)[C@@H](N)[C@@H](O[C@H]2[C@H](O)[C@@H](O[C@H]3O[C@H](CO)[C@@H](O)[C@H](N)[C@H]3O)[C@H](N)C[C@@H]2N)O[C@@H]1CN | 64 (≈ 97.3 µM) | 32 (≈ 48.7 µM) | 2 (≈ 3.04 µM) | 64 (≈ 97.3 µM) | 4 (≈ 6.08 µM) | > 128 | > 128 | 0.5 (≈ 0.76 µM) | 4 (≈ 6.08 µM) | > 128 | 64 (≈ 97.3 µM) | 8 (≈ 12.2 µM)
2 | NC[C@@H]1O[C@@H](O[C@H]2[C@H](O)[C@@H](O[C@H]3O[C@H](CO)[C@@H](O)[C@H](N)[C@H]3O)[C@H](N)C[C@@H]2N)[C@@H](O)[C@H](O)[C@H]1O [KANAMYCIN A] | 64 (≈ 132 µM) | > 128 | 2 (≈ 4.13 µM) | 128 (≈ 264 µM) | 2 (≈ 4.13 µM) | > 128 | > 128 | 1 (≈ 2.06 µM) | 4 (≈ 8.26 µM) | > 128 | 64 (≈ 132 µM) | 8 (≈ 16.5 µM)
3 | NCCCC(=O)N[C@H]1[C@H](O)[C@@H](N)[C@@H](O[C@H]2[C@H](O)[C@@H](O[C@H]3O[C@H](CO)[C@@H](O)[C@H](N)[C@H]3O)[C@H](N)C[C@@H]2N)O[C@@H]1CN | 32 (≈ 56.4 µM) | 0.5 (≈ 0.881 µM) | 0.25 (≈ 0.44 µM) | 2 (≈ 3.52 µM) | 1 (≈ 1.76 µM) | > 128 | 32 (≈ 56.4 µM) | < 0.06 | 1 (≈ 1.76 µM) | 8 (≈ 14.1 µM) | 1 (≈ 1.76 µM) | 0.25 (≈ 0.44 µM)
4 | CC(=O)N[C@H]1[C@H](O)[C@@H](N)[C@@H](O[C@H]2[C@H](O)[C@@H](O[C@H]3O[C@H](CO)[C@@H](O)[C@H](N)[C@H]3O)[C@H](N)C[C@@H]2N)O[C@@H]1CN | > 128 | 4 (≈ 7.63 µM) | 2 (≈ 3.81 µM) | 16 (≈ 30.5 µM) | 2 (≈ 3.81 µM) | > 128 | > 128 | 0.5 (≈ 0.953 µM) | 8 (≈ 15.3 µM) | 128 (≈ 244 µM) | 2 (≈ 3.81 µM) | 2 (≈ 3.81 µM)
5 | NC[C@H]1O[C@H](O[C@H]2[C@H](O)[C@@H](O[C@H]3O[C@H](CO)[C@@H](O)[C@H](N)[C@H]3O)[C@H](N)C[C@@H]2N)[C@H](N)[C@@H](O)[C@@H]1NC(=O)C1CCCCC1 | 64 (≈ 108 µM) | 8 (≈ 13.5 µM) | 1 (≈ 1.69 µM) | 4 (≈ 6.75 µM) | 2 (≈ 3.37 µM) | > 128 | > 128 | 0.25 (≈ 0.422 µM) | 2 (≈ 3.37 µM) | 64 (≈ 108 µM) | 32 (≈ 54 µM) | 1 (≈ 1.69 µM)
6 | NC[C@H]1O[C@H](O[C@H]2[C@H](O)[C@@H](O[C@H]3O[C@H](CO)[C@@H](O)[C@H](N)[C@H]3O)[C@H](N)C[C@@H]2N)[C@H](N)[C@@H](O)[C@@H]1O [BEKANAMYCIN] | 64 (≈ 132 µM) | 64 (≈ 132 µM) | 1 (≈ 2.07 µM) | > 128 | 4 (≈ 8.27 µM) | > 128 | > 128 | 0.25 (≈ 0.517 µM) | 4 (≈ 8.27 µM) | 64 (≈ 132 µM) | 16 (≈ 33.1 µM) | 32 (≈ 66.2 µM)
7 | CN(C)[C@H]1[C@H](O)[C@@H](N)[C@@H](O[C@H]2[C@H](O)[C@@H](O[C@H]3O[C@H](CO)[C@@H](O)[C@H](N)[C@H]3O)[C@H](N)C[C@@H]2N)O[C@@H]1CN | > 128 | > 128 | 32 (≈ 62.7 µM) | > 128 | 128 (≈ 251 µM) | > 128 | > 128 | 16 (≈ 31.3 µM) | 64 (≈ 125 µM) | > 128 | 64 (≈ 125 µM) | 32 (≈ 62.7 µM)
8 | NC[C@H]1O[C@H](O[C@H]2[C@H](O)[C@@H](O[C@H]3O[C@H](CO)[C@@H](O)[C@H](N)[C@H]3O)[C@H](N)C[C@@H]2N)[C@H](N)[C@@H](O)[C@@H]1NC(=O)C1CCNCC1 | 128 (≈ 216 µM) | 2 (≈ 3.37 µM) | 1 (≈ 1.68 µM) | 2 (≈ 3.37 µM) | 2 (≈ 3.37 µM) | > 128 | 128 (≈ 216 µM) | 0.25 (≈ 0.421 µM) | 2 (≈ 3.37 µM) | 4 (≈ 6.74 µM) | 8 (≈ 13.5 µM) | 0.25 (≈ 0.421 µM)
